Laboratory results from ChEMBL document CHEMBL5303300, “EUbOPEN Chemogenomics Library - Multiplex” (2023).
“And” between values parts separate entries of the source, which are not always exact repeats. Equal values may be shown once.

Tested on: HEK-293T
Test: Multiplex assay against HEK293T
Type: toxicity, cell-based
Details: human, number of replicates 2
How it was run: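 Live cells carried four stains from seeding: Hoechst33342, BioTracker Green Microtubule Cytoskeleton Dye, MitoTracker Red and Annexin V Alexa Fluor 680. They were imaged on a CQ1 microscope at 37°C and 5% CO2 after compound addition. Using CellPathfinder machine-learning gating, cells were split into Hoechst high-intensity objects or normal cells, normal cells into healthy, pyknosed or fragmented nuclei, and pyknosed cells into mitotic or apoptotic; tubulin, mitochondrial-mass and membrane-permeability phenotypes are per cents of healthy-nucleus cells.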

[1] = 12 h, 1 µM, compound concentration 1 uM
[2] = 12 h, 10 µM, compound concentration 10 uM
[3] = 24 h, 1 µM, compound concentration 1 uM
[4] = 24 h, 10 µM, compound concentration 10 uM
[5] = 48 h, 1 µM, compound concentration 1 uM
[6] = 48 h, 10 µM, compound concentration 10 uM

CC(C)S(=O)(=O)c1ccccc1Nc1nc(N[C@@H]2CCCN(CCCCCCCNC(=O)COc3cccc4c3C(=O)N(C3CCC(=O)N(C)C3=O)C4=O)C2)ncc1Cl (some centres undefined)
Population Apoptotic (%) [1]: 55% and 78% | Population Fragmented Nuclei (%) [1]: 6% and 3% | Population Healthy Nuclei (%) [1]: 84% and 81% | Population Hoechst High Intensity Objects (%) [1]: 11% | Population Membrane Permeable-Phenotype (%) [1]: 0% | Population Mitochondria Different-Phenotype (%) [1]: 39% and 45% | Population Mitotic Cells (%) [1]: 44% and 21% | Population Normal (%) [1]: 88% | Population Pyknosed Nuclei (%) [1]: 8% and 14% | Population Tubulin-Different-Phenotype (%) [1]: 56% and 62% | Total Cell Count [1]: 479 and 318 | Population Apoptotic (%) [2]: 60% and 74% | Population Fragmented Nuclei (%) [2]: 3% | Population Healthy Nuclei (%) [2]: 69% and 72% | Population Hoechst High Intensity Objects (%) [2]: 18% and 14% | Population Membrane Permeable-Phenotype (%) [2]: 2% and 3% | Population Mitochondria Different-Phenotype (%) [2]: 76% | Population Mitotic Cells (%) [2]: 39% and 25% | Population Normal (%) [2]: 81% and 85% | Population Pyknosed Nuclei (%) [2]: 26% and 24% | Population Tubulin-Different-Phenotype (%) [2]: 49% and 77% | Total Cell Count [2]: 464 and 428 | Population Apoptotic (%) [3]: 48% and 83% | Population Fragmented Nuclei (%) [3]: 2% and 4% | Population Healthy Nuclei (%) [3]: 90% and 85% | Population Hoechst High Intensity Objects (%) [3]: 7% | Population Membrane Permeable-Phenotype (%) [3]: 0% | Population Mitochondria Different-Phenotype (%) [3]: 20% and 21% | Population Normal (%) [3]: 92% | Population Pyknosed Nuclei (%) [3]: 7% and 10% | Population Tubulin-Different-Phenotype (%) [3]: 40% | Total Cell Count [3]: 702 and 488 | Population Apoptotic (%) [4]: 82% | Population Fragmented Nuclei (%) [4]: 4% and 5% | Population Healthy Nuclei (%) [4]: 78% | Population Hoechst High Intensity Objects (%) [4]: 18% and 16% | Population Membrane Permeable-Phenotype (%) [4]: 0% and 1% | Population Mitochondria Different-Phenotype (%) [4]: 80% and 91% | Population Mitotic Cells (%) [4]: 17% | Population Normal (%) [4]: 81% and 83% | Population Pyknosed Nuclei (%) [4]: 17% and 16% | Population Tubulin-Different-Phenotype (%) [4]: 90% and 92% | Total Cell Count [4]: 438 and 432 | Population Apoptotic (%) [5]: 40% and 66% | Population Fragmented Nuclei (%) [5]: 8% and 4% | Population Healthy Nuclei (%) [5]: 85% | Population Hoechst High Intensity Objects (%) [5]: 8% and 7% | Population Membrane Permeable-Phenotype (%) [5]: 2% and 1% | Population Mitochondria Different-Phenotype (%) [5]: 7% and 11% | Population Mitotic Cells (%) [5]: 60% and 33% | Population Normal (%) [5]: 91% and 92% | Population Pyknosed Nuclei (%) [5]: 5% and 9% | Population Tubulin-Different-Phenotype (%) [5]: 26% and 27% | Total Cell Count [5]: 1045 and 630 | Population Apoptotic (%) [6]: 81% and 86% | Population Fragmented Nuclei (%) [6]: 5% | Population Healthy Nuclei (%) [6]: 82% and 78% | Population Hoechst High Intensity Objects (%) [6]: 17% and 20% | Population Membrane Permeable-Phenotype (%) [6]: 0% | Population Mitochondria Different-Phenotype (%) [6]: 46% and 78% | Population Mitotic Cells (%) [6]: 18% and 14% | Population Normal (%) [6]: 82% and 79% | Population Pyknosed Nuclei (%) [6]: 11% and 16% | Population Tubulin-Different-Phenotype (%) [6]: 57% and 65% | Total Cell Count [6]: 458 and 378

CS(=O)(=O)c1ccc(C(=O)Nc2cc(F)cc(COc3ccc(Br)cc3CN3CC[C@H](O)C3)c2)c(Cl)c1.O=CO
Population Apoptotic (%) [1]: 63% | Population Healthy Nuclei (%) [1]: 81% and 82% | Population Mitotic Cells (%) [1]: 45% and 36% | Population Pyknosed Nuclei (%) [1]: 16% and 13% | Total Cell Count [1]: 543 and 646 | Population Apoptotic (%) [2]: 68% and 69% | Population Healthy Nuclei (%) [2]: 83% and 84% | Population Mitotic Cells (%) [2]: 31% and 30% | Population Pyknosed Nuclei (%) [2]: 13% | Total Cell Count [2]: 462 and 578 | Population Apoptotic (%) [3]: 60% and 50% | Population Healthy Nuclei (%) [3]: 82% | Population Mitotic Cells (%) [3]: 39% and 49% | Total Cell Count [3]: 757 and 913 | Population Apoptotic (%) [4]: 70% | Population Healthy Nuclei (%) [4]: 79% and 83% | Population Mitotic Cells (%) [4]: 29% | Population Pyknosed Nuclei (%) [4]: 17% | Total Cell Count [4]: 505 and 555 | Population Apoptotic (%) [5]: 34% and 23% | Population Healthy Nuclei (%) [5]: 85% | Population Mitotic Cells (%) [5]: 65% and 76% | Population Pyknosed Nuclei (%) [5]: 3% and 4% | Total Cell Count [5]: 1715 and 1868 | Population Apoptotic (%) [6]: 54% and 57% | Population Healthy Nuclei (%) [6]: 85% and 80% | Population Mitotic Cells (%) [6]: 46% and 42% | Population Pyknosed Nuclei (%) [6]: 8% and 10% | Total Cell Count [6]: 633 and 761
